Tests used:
Conditions in all cases: in vivo, 24 h
[1] = Drug excretion in Rattus norvegicus CD Sprague-Dawley (rat) urine assessed as 1-hydroxypropan-2-yl 3-ethoxy-4-hydroxycarbanilate at 300 mg/5ml, po daily for 4 consecutive days measured within 1 day after final dose by NMR/MS analysis; type: ADME, organism-based
Outline: (§1)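 Male CD (Sprague-Dawley) rats, 11 weeks old (n=4), housed individually in glass metabolism cages separating urine and feces. [phenyl-14C]-labelled compound given by gastric probe in corn oil at 300 mg/5 mL/kg daily for 4 days. Urine from the day after the last dose: aqueous layer hydrolysed with sulfatase (with β-glucuronidase activity) in 0.2 M acetate pH 5.0, 37 °C, 19 h. Ethyl acetate extraction, then HPLC/TLC purification and NMR/ESI-MS identification.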

[2] = Drug excretion in Rattus norvegicus CDSprague-Dawley (rat) urine assessed as isopropyl 3-ethoxy-4- hydroxy-5-(methylthio) carbanilate at 300 mg/5ml, po daily for 4 consecutive days measured within 1 day after final dose by NMR/MS analysis; type: ADME, organism-based, CD Sprague-Dawley; outline: as §1
[3] = Drug excretion in Rattus norvegicus CD Sprague-Dawley (rat) urine assessed as N-(3-ethoxy-4-hydroxyphenyl)-2-hydroxyacetamide at 300 mg/5ml, po daily for 4 consecutive days measured within 1 day after final dose by NMR/MS analysis; type: ADME, organism-based; outline: as §1
[4] = Drug excretion in Rattus norvegicus CD Sprague-Dawley (rat) urine assessed as N-(3-ethoxy-4- hydroxyphenyl)acetamide at 300 mg/5ml, po daily for 4 consecutive days measured within 1 day after final dose by NMR/MS analysis; type: ADME, organism-based; outline: as §1
[5] = Drug excretion in Rattus norvegicus CD Sprague-Dawley (rat) urine assessed as 2-acetamino-3-{3-ethoxy-2-hydroxy-5-[(isopropoxycarbonyl) amino]phenylthio}propionic acid at 300 mg/5ml, po daily for 4 consecutive days measured within 1 day after final dose by NMR/MS analysis; type: ADME, organism-based; outline: as §1
[6] = Drug excretion in Rattus norvegicus CD Sprague-Dawley (rat) urine assessed as 2-acetamino- 3-[5-acetamino-3-ethoxy-2-hydroxyphenylthio]propionic acid at 300 mg/5ml, po daily for 4 consecutive days measured within 1 day after final dose by NMR/MS analysis; type: ADME, organism-based; outline: as §1
[7] = Drug excretion in Rattus norvegicus CD Sprague-Dawley (rat) urine assessed as 3-(3-ethoxy-4-hydroxyphenyl)-4-hydroxy-5-methyloxazolidin- 2-one at 300 mg/5ml, po daily for 4 consecutive days measured within 1 day after final dose by NMR/MS analysis; type: ADME, organism-based; outline: as §1
[8] = Drug excretion in Rattus norvegicus CD Sprague-Dawley (rat) urine assessed as N-(3-ethoxy-4-hydroxy-5-methylsulfinylphenyl) acetamide at 300 mg/5ml, po daily for 4 consecutive days measured within 1 day after final dose by NMR/MS analysis; type: ADME, organism-based; outline: as §1
[9] = Drug excretion in Rattus norvegicus CD Sprague-Dawley (rat) urine assessed as 2-acetamino-3-{4-ethoxy-3-hydroxy-2-[(isopropoxycarbonyl)amino]phenylthio}propionic acid at 300 mg/5ml, po daily for 4 consecutive days measured within 1 day after final dose by NMR/MS analysis; type: ADME, organism-based; outline: as §1
[10] = Drug excretion in Rattus norvegicus CD Sprague-Dawley (rat) urine assessed as 2-{2-ethoxy-4-[(isopropoxycarbonyl)amino]- phenoxy}acetic acid at 300 mg/5ml, po daily for 4 consecutive days measured within 1 day after final dose by NMR/MS analysis; type: ADME, organism-based; outline: as §1
[11] = Drug excretion in Rattus norvegicus CD Sprague-Dawley (rat) urine assessed as (4-acetamino-2-ethoxyphenoxy) acetic acid at 300 mg/5ml, po daily for 4 consecutive days measured within 1 day after final dose by NMR/MS analysis; type: ADME, organism-based; outline: as §1

Measured: Drug excretion

CCOc1ccc(NC(=O)OC(C)C)cc1OCC [DIETHENOFENCARB]
Active: all assays above

Source: ChEMBL document CHEMBL3045693, “Metabolism of diethofencarb (isopropyl 3,4-diethoxyphenylcarbamate) in rats: identification of metabolites in urine” (J Agric Food Chem, 2004)
